According to ChEMBL document CHEMBL4715682, “Potent trifluoromethoxy, trifluoromethylsulfonyl, trifluoromethylthio and pentafluorosulfanyl containing (1,3,4-oxadiazol-2-yl)benzamides against drug-resistant Gram-positive bacteria” (RSC Med Chem, 2020):
In brackets after ≈: the same amount, converted by molar mass. Activity calls are given as the source filed them. The rule behind the calls is not given here.

How the values were obtained:
[1] = tested on: Staphylococcus aureus; test: Antibacterial activity against Staphylococcus aureus ATCC 25923 assessed as inhibition of visible bacterial growth incubated for 18 to 20 hrs by CLSI method; format: functional; conditions: time 18-20 hrs
Outline: (§1)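 CLSI broth microdilution. Strains grown aerobically overnight on tryptic soy agar at 37 °C, adjusted to 0.5 McFarland and diluted in cation-adjusted Mueller–Hinton broth to about 5×10^5 CFU/mL. Compounds and control drugs serially diluted across the plate. Incubated aerobically at 37 °C for 18-20 h. MIC is the lowest concentration with no visible growth.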

[2] = tested on: Staphylococcus aureus; test: Antibacterial activity against methicillin-resistant Staphylococcus aureus ATCC 33592 assessed as inhibition of visible bacterial growth incubated for 18 to 20 hrs by CLSI method; format: functional; conditions: time 18-20 hrs; outline: as §1
[3] = tested on: Staphylococcus aureus; test: Antibacterial activity against methicillin-sensitive Staphylococcus aureus ATCC 6538 assessed as inhibition of visible bacterial growth incubated for 18 to 20 hrs by CLSI method; format: functional; conditions: time 18-20 hrs; outline: as §1
[4] = tested on: Staphylococcus aureus; test: Antibacterial activity against methicillin-sensitive Staphylococcus aureus NRS 107 assessed as inhibition of visible bacterial growth incubated for 18 to 20 hrs by CLSI method; format: functional; conditions: time 18-20 hrs; outline: as §1
[5] = tested on: Staphylococcus aureus; test: Antibacterial activity against methicillin-resistant Staphylococcus aureus NRS 119 assessed as inhibition of visible bacterial growth incubated for 18 to 20 hrs by CLSI method; format: functional; conditions: time 18-20 hrs; outline: as §1
[6] = tested on: Staphylococcus aureus; test: Antibacterial activity against methicillin-resistant Staphylococcus aureus NRS382 assessed as inhibition of visible bacterial growth incubated for 18 to 20 hrs by CLSI method; format: functional; conditions: time 18-20 hrs; outline: as §1
[7] = tested on: Staphylococcus aureus; test: Antibacterial activity against methicillin-resistant Staphylococcus aureus NRS383 assessed as inhibition of visible bacterial growth incubated for 18 to 20 hrs by CLSI method; format: functional; conditions: time 18-20 hrs; outline: as §1
[8] = tested on: Staphylococcus aureus; test: Antibacterial activity against methicillin-resistant Staphylococcus aureus NRS384 assessed as inhibition of visible bacterial growth incubated for 18 to 20 hrs by CLSI method; format: functional; conditions: time 18-20 hrs; outline: as §1
[9] = tested on: Staphylococcus aureus; test: Antibacterial activity against methicillin-resistant Staphylococcus aureus NRS123 assessed as inhibition of visible bacterial growth incubated for 18 to 20 hrs by CLSI method; format: functional; conditions: time 18-20 hrs; outline: as §1
[10] = tested on: Staphylococcus aureus; test: Antibacterial activity against methicillin-resistant Staphylococcus aureus NRS385 assessed as inhibition of visible bacterial growth incubated for 18 to 20 hrs by CLSI method; format: functional; conditions: time 18-20 hrs; outline: as §1
[11] = tested on: Staphylococcus aureus; test: Antibacterial activity against methicillin-resistant Staphylococcus aureus NRS386 assessed as inhibition of visible bacterial growth incubated for 18 to 20 hrs by CLSI method; format: functional; conditions: time 18-20 hrs; outline: as §1
[12] = tested on: Staphylococcus aureus; test: Antibacterial activity against methicillin-resistant Staphylococcus aureus NRS387 assessed as inhibition of visible bacterial growth incubated for 18 to 20 hrs by CLSI method; format: functional; conditions: time 18-20 hrs; outline: as §1
[13] = tested on: Staphylococcus aureus; test: Antibacterial activity against methicillin-resistant Staphylococcus aureus NRS483 assessed as inhibition of visible bacterial growth incubated for 18 to 20 hrs by CLSI method; format: functional; conditions: time 18-20 hrs; outline: as §1
[14] = tested on: Staphylococcus aureus; test: Antibacterial activity against methicillin-resistant Staphylococcus aureus NRS484 assessed as inhibition of visible bacterial growth incubated for 18 to 20 hrs by CLSI method; format: functional; conditions: time 18-20 hrs; outline: as §1
[15] = tested on: Staphylococcus aureus; test: Antibacterial activity against vancomycin-resistant Staphylococcus aureus 10 assessed as inhibition of visible bacterial growth incubated for 18 to 20 hrs by CLSI method; format: functional; conditions: time 18-20 hrs; outline: as §1
[16] = tested on: Staphylococcus aureus; test: Antibacterial activity against vancomycin-resistant Staphylococcus aureus 12 assessed as inhibition of visible bacterial growth incubated for 18 to 20 hrs by CLSI method; format: functional; conditions: time 18-20 hrs; outline: as §1
[17] = tested on: Staphylococcus epidermidis; test: Antibacterial activity against Staphylococcus epidermidis NRS101 assessed as inhibition of visible bacterial growth incubated for 18 to 20 hrs by CLSI method; format: functional; conditions: time 18-20 hrs
Outline: (§2)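 Broth microdilution per CLSI. Strains grown aerobically overnight on TSA at 37 °C, suspended to 0.5 McFarland, diluted in CAMHB to about 5×10^5 CFU/mL. Agents serially diluted across plate; aerobic incubation 37 °C for 18-20 h. MIC = lowest concentration completely preventing visible growth.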

[18] = tested on: Streptococcus pneumoniae; test: Antibacterial activity against cephalosporin-resistant Streptococcus pneumoniae ATCC 51916 assessed as inhibition of visible bacterial growth incubated for 18 to 20 hrs by CLSI method; format: functional; conditions: time 18-20 hrs; outline: as §1
[19] = tested on: Streptococcus pneumoniae; test: Antibacterial activity against […] Streptococcus pneumoniae ATCC 700677 assessed as inhibition of visible bacterial growth incubated for 18 to 20 hrs by CLSI method; format: functional; conditions: time 18-20 hrs; outline: as §1
[20] = tested on: Enterococcus faecalis; test: Antibacterial activity against vancomycin- resistant Enterococcus faecalis ATCC 51299 assessed as inhibition of visible bacterial growth incubated for 18 to 20 hrs by CLSI method; format: functional; conditions: time 18-20 hrs; outline: as §1
[21] = tested on: Enterococcus faecalis; test: Antibacterial activity against vancomycin- resistant Enterococcus faecalis ATCC 700221 assessed as inhibition of visible bacterial growth incubated for 18 to 20 hrs by CLSI method; format: functional; conditions: time 18-20 hrs; outline: as §1
[22] = tested on: Listeria monocytogenes; test: Antibacterial activity against Listeria monocytogenes ATCC 19111 assessed as inhibition of visible bacterial growth incubated for 18 to 20 hrs by CLSI method; format: functional; conditions: time 18-20 hrs; outline: as §2
[23] = tested on: Escherichia coli; test: Antibacterial activity against Escherichia coli ATCC 25404 assessed as inhibition of visible bacterial growth at 16 ug/ml incubated for 18 to 20 hrs by CLSI method; format: functional, organism-based; conditions: B ATCC 25404, dose 16.0 µg/ml, time 18-20 hrs; outline: as §1
[24] = tested on: Pseudomonas aeruginosa; test: Antibacterial activity against Pseudomonas aeruginosa ATCC 27853 assessed as inhibition of visible bacterial growth at 16 ug/ml incubated for 18 to 20 hrs by CLSI method; format: functional, organism-based; conditions: dose 16.0 µg/ml, time 18-20 hrs; outline: as §1
[25] = tested on: Acinetobacter baumannii; test: Antibacterial activity against Acinetobacter baumannii ATCC 19606 RW4 assessed as inhibition of visible bacterial growth at 16 ug/ml incubated for 18 to 20 hrs by CLSI method; format: functional, organism-based; conditions: ATCC 19606 = CIP 70.34 = JCM 6841 RW4, dose 16.0 µg/ml, time 18-20 hrs; outline: as §1
[26] = tested on: Caco-2; test: Cytotoxicity against human Caco2 cells assessed as reduction in cell viability at 128 ug/ml incubated for 2 hrs by MTS assay; format: cell-based; conditions: caco-2, 2 h, dose 128 µg/ml
[27] = Hemolytic activity in human RBC at 128 ug/ml incubated for 60 mins relative to control; format: ADME, cell-based, Erythrocyte; conditions: red blood cells (erythrocytes), dose 128 µg/ml, read-out: Activity
Outline: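 Single-donor human erythrocytes as a 5% v/v suspension in PBS. Compounds serially diluted in PBS, in triplicate, and incubated with RBCs at 37 °C for 60 min. PBS served as the negative control and Triton-X as the positive control. Samples spun at 4,000 rpm for 5 min and supernatant absorbance read at 540 nm. Percent hemolysis = 100×(sample−negative)/(positive−negative).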

[28] = tested on: Staphylococcus aureus; test: Bactericidal activity against methicillin-resistant Staphylococcus aureus ATCC 33592 assessed as reduction in bacterial growth incubated for 18 hrs by CLSI method; format: functional
[29] = tested on: Staphylococcus aureus; test: Synergistic antibacterial activity against methicillin-resistant Staphylococcus aureus ATCC 33592 assessed as fractional inhibitory concentration index in presence of linezolid by checkerboard assay; format: functional
[30] = tested on: Staphylococcus aureus; test: Synergistic antibacterial activity against methicillin-resistant Staphylococcus aureus ATCC 33592 assessed as fractional inhibitory concentration index in presence of methicillin by checkerboard assay; format: functional
[31] = tested on: Staphylococcus aureus; test: Synergistic antibacterial activity against methicillin-resistant Staphylococcus aureus ATCC 33592 assessed as fractional inhibitory concentration index in presence of daptomycin by checkerboard assay; format: functional
[32] = tested on: Staphylococcus aureus; test: Synergistic antibacterial activity against methicillin-resistant Staphylococcus aureus ATCC 33592 assessed as fractional inhibitory concentration index in presence of Vancomycin; format: functional
[33] = tested on: Staphylococcus aureus; test: Antibacterial activity against methicillin-resistant Staphylococcus aureus ATCC 33592 assessed as reduction in bacterial count at 3 x MIC incubated upto 24 hrs by time kill analysis; format: functional; conditions: time hrs <=24
Outline: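 Time-kill assay. […] Samples taken at 0, 2, 4, 8, 12 and 24 h, serially diluted in PBS and plated on tryptic soy agar. Viable CFU/mL counted after 18-20 h at 37 °C.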

[34] = tested on: J774; test: Cytotoxicity against mouse J774 cells assessed as reduction in cell viability at 32 ug/ml incubated for 24 hrs by MTS assay; format: cell-based; conditions: j774, 24 h, dose 32 µg/ml
[35] = tested on: Staphylococcus aureus; test: Antibacterial activity against methicillin-resistant Staphylococcus aureus USA400 infected in mouse J774 cells assessed as log reduction in intracellular growth at 8 ug/ml incubated for 18 to 22 hrs; format: functional; conditions: dose 8 µg/ml; time 18-22 hrs
Outline: (§3)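 J774 murine macrophages grown in DMEM with 10% FBS at 37 °C, 5% CO2. Cells infected with MRSA USA400 at MOI about 10:1 for 1 h, then washed with gentamicin to remove extracellular bacteria. Agents added at 8 or 16 μg/mL in triplicate, with DMSO vehicle control, for 24 h. Cells lysed with 0.1% Triton-X, lysates plated on tryptic soy agar, and CFU counted after 18-22 h at 37 °C. Analysed by two-way ANOVA with Dunnett's test.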

[36] = tested on: Staphylococcus aureus; test: Antibacterial activity against methicillin-resistant Staphylococcus aureus USA400 infected in mouse J774 cells assessed as log reduction in intracellular growth at 16 ug/ml incubated for 18 to 22 hrs; format: functional; conditions: dose 16 µg/ml; time 18-22 hrs; outline: as §3

Structure (SMILES): O=C(Nc1nnc(-c2cccs2)o1)c1ccc(SC(F)(F)F)cc1
- MIC [1]: 0.5 µg/mL (≈ 1.35 µM)
- MIC [2]: 0.5 µg/mL (≈ 1.35 µM)
- MIC [3]: 0.5 µg/mL (≈ 1.35 µM)
- MIC [4]: 0.25 µg/mL (≈ 0.673 µM)
- MIC [5]: 0.5 µg/mL (≈ 1.35 µM)
- MIC [6]: 0.5 µg/mL (≈ 1.35 µM)
- MIC [7]: 0.25 µg/mL (≈ 0.673 µM)
- MIC [8]: 0.5 µg/mL (≈ 1.35 µM)
- MIC [9]: 0.5 µg/mL (≈ 1.35 µM)
- MIC [10]: 2 µg/mL (≈ 5.39 µM)
- MIC [11]: 0.5 µg/mL (≈ 1.35 µM)
- MIC [12]: 0.125 µg/mL (≈ 0.337 µM)
- MIC [13]: 0.5 µg/mL (≈ 1.35 µM)
- MIC [14]: 0.5 µg/mL (≈ 1.35 µM)
- MIC [15]: 0.5 µg/mL (≈ 1.35 µM)
- MIC [16]: 0.5 µg/mL (≈ 1.35 µM)
- MIC [17]: 0.25 µg/mL (≈ 0.673 µM)
- MIC [18]: 0.25 µg/mL (≈ 0.673 µM)
- MIC [19]: 0.25 µg/mL (≈ 0.673 µM)
- MIC [20]: 4 µg/mL (≈ 10.8 µM)
- MIC [21]: 4 µg/mL (≈ 10.8 µM)
- MIC [22]: 0.5 µg/mL (≈ 1.35 µM)
- inhibition [23]: inactive
- inhibition [24]: inactive
- inhibition [25]: inactive
- Activity [26]: Non-Toxic
- hemolysis at 1 h, 128 ug/ml [27]: 19%
- MBC [28]: 1 µg/mL (≈ 2.69 µM)
- fractional inhibitory concentration index (FICI) [29]: 0.0625
- fractional inhibitory concentration index (FICI) [30]: 0.5
- fractional inhibitory concentration index (FICI) [31]: 0.63
- fractional inhibitory concentration index (FICI) [32]: 1
- Activity [33]: 4.2 log10CFU/ml
- Activity [34]: Non-Toxic
- Activity [35]: 0.7 log10CFU/ml
- Activity [36]: 0.9 log10CFU/ml

Structure (SMILES): O=C(Nc1nnc(-c2cccs2)o1)c1ccc([N+](=O)[O-])cc1
- MIC [1]: 4 µg/mL (≈ 12.6 µM)
- MIC [2]: 8 µg/mL (≈ 25.3 µM)

Structure (SMILES): O=C(Nc1nnc(-c2cccs2)o1)c1ccc(OC(F)F)cc1
- MIC [1]: 32 µg/mL (≈ 94.9 µM)
- MIC [2]: 32 µg/mL (≈ 94.9 µM)

Structure (SMILES): O=C(Nc1nnc(-c2cccs2)o1)c1ccc(C(F)(F)F)s1
- MIC [1]: 4 µg/mL (≈ 11.6 µM)
- MIC [2]: 2 µg/mL (≈ 5.79 µM)

Structure (SMILES): O=C(Nc1nnc(-c2cccs2)o1)c1ccc(C(F)(F)F)cc1
- MIC [1]: 2 µg/mL (≈ 5.89 µM)
- MIC [2]: 2 µg/mL (≈ 5.89 µM)

Structure (SMILES): O=C(Nc1nnc(-c2cccs2)o1)c1cc(C(F)(F)F)n[nH]1
- MIC [1]: > 64 µg/mL
- MIC [2]: > 64 µg/mL

Structure (SMILES): CSc1ccc(C(=O)Nc2nnc(-c3cccs3)o2)cc1
- MIC [1]: 4 µg/mL (≈ 12.6 µM)
- MIC [2]: 4 µg/mL (≈ 12.6 µM)
